Experimental data collected from several papers.
Protocols differ between the studies behind these lines.
CDK16: Cyclin-dependent kinase 16 (CDK16, Homo sapiens, UniProt Q00536)
CDK16 with cyclin Y: Cyclin-dependent kinase 16, with cyclin Y (CDK16, Homo sapiens, UniProt Q00536)

CCN1CCC2(CC1)NC(=O)c1c(c3ccc(Cl)c(Cl)c3n1C)C2C#N (racemic)
ΔTm (CDK16; thermal stability, DSF; 10 µM): 0 °C

O=C(O)c1cc(-c2ccc(C3CCNCC3)cc2)c2ccc(-c3ccc(C(F)(F)F)cc3)cc2c1
remaining binding (CDK16; cell-free assay, competition with immobilised ligand; 1 µM): 100%

CS(=O)(=O)Nc1cccc(-c2csc(NC(=O)CSc3nc4nccnc4c(=O)n3CCc3ccccc3)n2)c1
inhibition (CDK16 with cyclin Y; enzyme activity, inhibitor; 10 µM): -1%

CO[C@@H](C)c1c(Nc2ccc([C@@H](N(C)C(=O)C3CCS(=O)(=O)CC3)C(F)(F)F)cc2)cnc2cc(Cl)nn12
remaining binding (CDK16; cell-free assay, competition with immobilised ligand; 1 µM): 72%

N#CC1c2c([nH]c3c(Cl)c(Cl)ccc23)C(=O)NC12CCCCC2 (racemic)
ΔTm (CDK16; thermal stability, DSF; 10 µM): 0.9 °C

CC(C)(C)c1nc(-c2cccc(NS(=O)(=O)c3c(F)cccc3F)c2F)c(-c2ccnc(N)n2)s1
remaining activity (CDK16 with cyclin Y; enzyme activity, inhibitor, radiometric; 1 µM): 53%

COc1cccc2c(NCc3ccccc3)nc(-n3c(N)nc4ccccc43)nc12
inhibition (CDK16; target engagement in cells, inhibitor, chemoproteomics; 20 mM): -2.7%

CN([C@@H]1CCc2c(CC(=O)O)c3cc(S(C)(=O)=O)ccc3n2C1)S(=O)(=O)c1ccc(F)cc1
remaining binding (CDK16; cell-free assay, competition with immobilised ligand; 1 µM): 84%

Cn1c2c(Cl)c(Cl)ccc2c2cn[nH]c(=O)c21
ΔTm (CDK16; thermal stability, DSF; 10 µM): 0.8 °C

Nc1cnc(N2CCc3cc(S(=O)(=O)Nc4c(F)cc(Cl)cc4F)cc(N4CCCC4=O)c32)nc1
remaining binding (CDK16; cell-free assay, competition with immobilised ligand; 1 µM): 98%

Cn1c2c(c3ccc(Cl)c(Cl)c31)C(C#N)C1(CCCCC1)NC2=O (racemic)
ΔTm (CDK16; thermal stability, DSF; 10 µM): 0.6 °C

CCCCNc1ncc2c(-c3ccc(F)cc3)nn(C[C@H]3CC[C@H](N)CC3)c2n1
inhibition (CDK16; target engagement in cells, inhibitor, chemoproteomics; 20 mM): 38.5%
